This is an account of results in ChEMBL document CHEMBL4354843, “Structure-Based Design of a Potent and Selective Covalent Inhibitor for SRC Kinase That Targets a P-Loop Cysteine” (J Med Chem, 2020).

Molecules are shown by their SMILES.

In assay [1] the test system is Tyrosine-protein kinase ABL1 (Homo sapiens), P00519 [Y253F]. Nature of the assay: Binding affinity to human phosphorylated ABL1 Y253F mutant (S229 to K512 residues) expressed in mammalian expression system assessed as residual binding level at 1 uM by Kinomescan method relative to control. In outline:
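Active-site-directed KinomeScan competition binding panel covering 468 kinases, compound tested at 1 μM. Each readout is the kinase signal remaining with compound, expressed as a percentage of the DMSO control. […]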

Assay [2] deals with Tyrosine-protein kinase receptor UFO (Homo sapiens) (UniProt P30530). Nature of the assay: Binding affinity to wild-type human partial length AXL (R497 to Y821 residues) expressed in bacterial expression system assessed as residual binding level at 1 uM by Kinomescan method relative to control.
Assay [3] addresses Cyclin-dependent kinase 11A (Homo sapiens) (UniProt Q9UQ88). Kind of assay: Binding affinity to wild-type human partial length CDC2L2 (D391 to K730 residues) expressed in bacterial expression system assessed as residual binding level at 1 uM by Kinomescan method relative to control.
Assay [4] concerns the target Tyrosine-protein kinase CSK (Homo sapiens) (UniProt P41240). Kind of assay: Binding affinity to wild-type human full length CSK (M1 to L450 residues) expressed in bacterial expression system assessed as residual binding level at 1 uM by Kinomescan method relative to control. In outline: (§1)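 KinomeScan, an active site-directed competition binding panel of 468 kinases. The test compound was at 1 μM. The readout is remaining kinase binding as a percentage of the DMSO control. Scores above 35% were treated as weak binding and not listed.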

In assay [5] the target is Myotonin-protein kinase (Homo sapiens) (UniProt Q09013). Nature of the assay: Binding affinity to wild-type human partial length DMPK (V47 to V415 residues) expressed in bacterial expression system assessed as residual binding level at 1 uM by Kinomescan method relative to control.
In assay [6] the target is Eukaryotic translation initiation factor 2-alpha kinase 1 (Homo sapiens) (UniProt Q9BQI3). Kind of assay: Binding affinity to wild-type human partial length EIF2AK1 (Q147 to E603 residues) expressed in mammalian expression system assessed as residual binding level at 1 uM by Kinomescan method relative to control.
Assay [7] deals with Mitogen-activated protein kinase 6 (Homo sapiens) (UniProt Q16659). Kind of assay: Binding affinity to wild-type human partial length ERK3 (M1 to P413 residues) expressed in bacterial expression system assessed as residual binding level at 1 uM by Kinomescan method relative to control.
In assay [8] the target is Mitogen-activated protein kinase 15 (Homo sapiens) (UniProt Q8TD08). Kind of assay: Binding affinity to wild-type human partial length ERK8 (M1 to P437 residues) expressed in bacterial expression system assessed as residual binding level at 1 uM by Kinomescan method relative to control.
Mitogen-activated protein kinase 15 (Homo sapiens), sequence (Q8TD08 whole entry, the tested form may be a part): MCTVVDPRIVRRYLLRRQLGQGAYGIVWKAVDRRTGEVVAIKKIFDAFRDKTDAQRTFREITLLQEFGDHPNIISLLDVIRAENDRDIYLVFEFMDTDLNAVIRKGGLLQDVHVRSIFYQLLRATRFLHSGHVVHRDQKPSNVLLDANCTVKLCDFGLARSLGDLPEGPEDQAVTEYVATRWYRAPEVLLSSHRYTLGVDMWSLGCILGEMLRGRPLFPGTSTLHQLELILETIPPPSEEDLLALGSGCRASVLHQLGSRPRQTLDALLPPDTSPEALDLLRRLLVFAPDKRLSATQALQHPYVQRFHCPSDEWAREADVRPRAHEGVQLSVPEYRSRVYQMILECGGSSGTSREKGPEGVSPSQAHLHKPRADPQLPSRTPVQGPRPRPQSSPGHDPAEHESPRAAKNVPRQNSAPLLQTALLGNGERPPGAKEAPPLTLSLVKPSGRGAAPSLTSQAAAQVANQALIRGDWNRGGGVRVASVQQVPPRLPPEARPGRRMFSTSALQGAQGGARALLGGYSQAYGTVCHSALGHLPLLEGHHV
In assay [9] the test system is Receptor-type tyrosine-protein kinase FLT3 (Homo sapiens), P36888 [UNDEFINED MUTATION]. Nature of the assay: Binding affinity to human partial length FLT3 ITD/D835V double mutant expressed in bacterial expression system assessed as residual binding level at 1 uM by Kinomescan method relative to control. In outline:
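KinomeScan active site-directed competition binding panel (468 kinases), compound tested at 1 μM. Result expressed as remaining kinase signal versus DMSO control (percent of control).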

Assay [10] has as its target Vascular endothelial growth factor receptor 3 (Homo sapiens) (UniProt P35916). Kind of assay: Binding affinity to wild-type human partial length FLT4 (E821 to E1196 residues) expressed in bacterial expression system assessed as residual binding level at 1 uM by Kinomescan method relative to control.
In assay [11] the target is Tyrosine-protein kinase HCK (Homo sapiens, UniProt P08631). Kind of assay: Binding affinity to wild-type human full length HCK (M22 to P526 residues) expressed in bacterial expression system assessed as residual binding level at 1 uM by Kinomescan method relative to control. In outline:
as §1

Assay [12] deals with Homeodomain-interacting protein kinase 1 (Homo sapiens) (UniProt Q86Z02). Nature of the assay: Binding affinity to wild-type human partial length HIPK1 (M146 to I555 residues) expressed in mammalian expression system assessed as residual binding level at 1 uM by Kinomescan method relative to control.
Homeodomain-interacting protein kinase 1 (Homo sapiens), sequence (Q86Z02 whole entry, looked up, the tested form may be a part): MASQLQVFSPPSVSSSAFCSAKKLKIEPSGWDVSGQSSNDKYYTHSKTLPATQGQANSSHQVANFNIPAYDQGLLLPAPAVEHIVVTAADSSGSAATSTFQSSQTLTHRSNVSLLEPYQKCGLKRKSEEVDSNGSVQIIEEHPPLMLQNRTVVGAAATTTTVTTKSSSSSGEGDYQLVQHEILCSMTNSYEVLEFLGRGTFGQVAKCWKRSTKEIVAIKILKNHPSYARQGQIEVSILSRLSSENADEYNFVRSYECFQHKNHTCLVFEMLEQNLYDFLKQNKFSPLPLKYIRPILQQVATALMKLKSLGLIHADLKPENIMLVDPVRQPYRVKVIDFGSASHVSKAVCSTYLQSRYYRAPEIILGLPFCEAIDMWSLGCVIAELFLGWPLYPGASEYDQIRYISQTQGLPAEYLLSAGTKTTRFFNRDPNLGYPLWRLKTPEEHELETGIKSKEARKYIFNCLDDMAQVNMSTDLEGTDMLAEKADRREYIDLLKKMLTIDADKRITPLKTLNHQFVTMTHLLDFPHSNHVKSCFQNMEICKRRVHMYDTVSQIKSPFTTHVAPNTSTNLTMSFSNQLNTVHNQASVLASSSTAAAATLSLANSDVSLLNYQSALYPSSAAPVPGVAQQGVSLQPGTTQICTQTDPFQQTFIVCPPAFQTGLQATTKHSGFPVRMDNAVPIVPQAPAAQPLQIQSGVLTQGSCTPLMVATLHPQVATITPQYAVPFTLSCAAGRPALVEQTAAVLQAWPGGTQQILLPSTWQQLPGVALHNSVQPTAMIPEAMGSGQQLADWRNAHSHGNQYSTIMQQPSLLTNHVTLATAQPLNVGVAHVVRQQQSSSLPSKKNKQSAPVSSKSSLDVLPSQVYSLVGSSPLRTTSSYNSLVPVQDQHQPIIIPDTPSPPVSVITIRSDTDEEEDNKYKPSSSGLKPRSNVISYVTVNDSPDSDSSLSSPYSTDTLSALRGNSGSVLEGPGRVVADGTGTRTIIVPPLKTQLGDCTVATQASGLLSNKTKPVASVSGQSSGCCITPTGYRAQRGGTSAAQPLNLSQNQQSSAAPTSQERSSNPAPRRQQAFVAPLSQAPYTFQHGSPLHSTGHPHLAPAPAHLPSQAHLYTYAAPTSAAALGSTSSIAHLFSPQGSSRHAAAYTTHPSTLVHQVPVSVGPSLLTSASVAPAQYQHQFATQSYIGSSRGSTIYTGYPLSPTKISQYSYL
Assay [13] addresses Serine/threonine-protein kinase MAK (Homo sapiens) (UniProt P20794). Kind of assay: Binding affinity to wild-type human partial length MAK (M1 to P314 residues) expressed in bacterial expression system assessed as residual binding level at 1 uM by Kinomescan method relative to control. Put shortly:
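Active-site-directed competition binding panel of 468 kinases (KinomeScan), compound at 1 μM. The read-out is kinase remaining bound, given as a percentage of the DMSO control. […]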

Assay [14] deals with Mitogen-activated protein kinase kinase kinase kinase 4 (Homo sapiens) (UniProt O95819). Nature of the assay: Binding affinity to wild-type human partial length MAP4K4 (M1 to R310 residues) expressed in bacterial expression system assessed as residual binding level at 1 uM by Kinomescan method relative to control.
Assay [15] deals with Rho-associated protein kinase 1 (Homo sapiens) (UniProt Q13464). Nature of the assay: Binding affinity to wild-type human partial length ROCK1 (M1 to R415 residues) expressed in mammalian expression system assessed as residual binding level at 1 uM by Kinomescan method relative to control.
For assay [16], the target named is SNF-related serine/threonine-protein kinase (Homo sapiens) (UniProt Q9NRH2). Kind of assay: Binding affinity to wild-type human partial length SNRK (M1 to E339 residues) expressed in mammalian expression system assessed as residual binding level at 1 uM by Kinomescan method relative to control.
SNF-related serine/threonine-protein kinase (Homo sapiens), sequence (Q9NRH2 whole entry, the tested form may be a part): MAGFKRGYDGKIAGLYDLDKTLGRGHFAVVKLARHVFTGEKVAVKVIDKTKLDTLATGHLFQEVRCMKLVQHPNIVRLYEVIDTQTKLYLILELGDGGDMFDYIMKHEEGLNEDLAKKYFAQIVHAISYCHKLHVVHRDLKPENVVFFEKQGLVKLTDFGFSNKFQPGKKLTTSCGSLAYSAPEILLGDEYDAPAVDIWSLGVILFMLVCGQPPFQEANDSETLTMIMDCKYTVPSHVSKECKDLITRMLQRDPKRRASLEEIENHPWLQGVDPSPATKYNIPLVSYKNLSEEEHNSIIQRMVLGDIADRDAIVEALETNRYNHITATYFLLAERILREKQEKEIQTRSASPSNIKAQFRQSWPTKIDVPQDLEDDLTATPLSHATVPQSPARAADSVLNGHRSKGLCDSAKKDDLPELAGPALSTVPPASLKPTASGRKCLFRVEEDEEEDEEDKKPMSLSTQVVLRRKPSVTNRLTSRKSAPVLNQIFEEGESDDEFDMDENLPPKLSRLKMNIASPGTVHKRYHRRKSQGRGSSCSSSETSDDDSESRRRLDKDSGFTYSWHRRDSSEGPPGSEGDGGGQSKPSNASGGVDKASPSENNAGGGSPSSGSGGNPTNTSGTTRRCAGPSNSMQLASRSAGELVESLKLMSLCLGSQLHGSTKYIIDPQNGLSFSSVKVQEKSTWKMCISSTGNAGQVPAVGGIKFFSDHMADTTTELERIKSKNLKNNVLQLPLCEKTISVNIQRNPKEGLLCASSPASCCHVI
Assay [17] deals with Serine/threonine-protein kinase TAO2 (Homo sapiens) (UniProt Q9UL54). Nature of the assay: Binding affinity to wild-type human partial length TAOK2 (M1 to A320 residues) expressed in mammalian expression system assessed as residual binding level at 1 uM by Kinomescan method relative to control.
Assay [18] concerns the target Serine/threonine-protein kinase tousled-like 2 (Homo sapiens) (UniProt Q86UE8). Kind of assay: Binding affinity to wild-type human partial length TLK2 (E424 to N749 residues) expressed in bacterial expression system assessed as residual binding level at 1 uM by Kinomescan method relative to control.
Assay [19] concerns the target Activated CDC42 kinase 1 (Homo sapiens) (UniProt Q07912). Nature of the assay: Binding affinity to wild-type human partial length TNK2 (S159 to D474 residues) expressed in bacterial expression system assessed as residual binding level at 1 uM by Kinomescan method relative to control. In outline:
(§2)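 Active site-directed competition binding panel (KinomeScan, 468 kinases). Test compound at 1 μM. Read-out is kinase binding remaining versus DMSO control, expressed as percent of control. Scores above 35% are treated as weak binding.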

The target in assay [20] is Testis-specific serine/threonine-protein kinase 3 (Homo sapiens) (UniProt Q96PN8). Kind of assay: Binding affinity to wild-type human full length TSSK3 (M1 to T268 residues) expressed in mammalian expression system assessed as residual binding level at 1 uM by Kinomescan method relative to control. Put shortly:
as §1

In assay [21] the target is Phosphatidylinositol 3-kinase catalytic subunit type 3 (Homo sapiens) (UniProt Q8NEB9). Kind of assay: Binding affinity to wild-type human partial length VPS34 (S282 to H879 residues) expressed in mammalian expression system assessed as residual binding level at 1 uM by Kinomescan method relative to control. In outline: as §2
Phosphatidylinositol 3-kinase catalytic subunit type 3 (Homo sapiens), sequence (Q8NEB9 whole entry, the tested form may be a part): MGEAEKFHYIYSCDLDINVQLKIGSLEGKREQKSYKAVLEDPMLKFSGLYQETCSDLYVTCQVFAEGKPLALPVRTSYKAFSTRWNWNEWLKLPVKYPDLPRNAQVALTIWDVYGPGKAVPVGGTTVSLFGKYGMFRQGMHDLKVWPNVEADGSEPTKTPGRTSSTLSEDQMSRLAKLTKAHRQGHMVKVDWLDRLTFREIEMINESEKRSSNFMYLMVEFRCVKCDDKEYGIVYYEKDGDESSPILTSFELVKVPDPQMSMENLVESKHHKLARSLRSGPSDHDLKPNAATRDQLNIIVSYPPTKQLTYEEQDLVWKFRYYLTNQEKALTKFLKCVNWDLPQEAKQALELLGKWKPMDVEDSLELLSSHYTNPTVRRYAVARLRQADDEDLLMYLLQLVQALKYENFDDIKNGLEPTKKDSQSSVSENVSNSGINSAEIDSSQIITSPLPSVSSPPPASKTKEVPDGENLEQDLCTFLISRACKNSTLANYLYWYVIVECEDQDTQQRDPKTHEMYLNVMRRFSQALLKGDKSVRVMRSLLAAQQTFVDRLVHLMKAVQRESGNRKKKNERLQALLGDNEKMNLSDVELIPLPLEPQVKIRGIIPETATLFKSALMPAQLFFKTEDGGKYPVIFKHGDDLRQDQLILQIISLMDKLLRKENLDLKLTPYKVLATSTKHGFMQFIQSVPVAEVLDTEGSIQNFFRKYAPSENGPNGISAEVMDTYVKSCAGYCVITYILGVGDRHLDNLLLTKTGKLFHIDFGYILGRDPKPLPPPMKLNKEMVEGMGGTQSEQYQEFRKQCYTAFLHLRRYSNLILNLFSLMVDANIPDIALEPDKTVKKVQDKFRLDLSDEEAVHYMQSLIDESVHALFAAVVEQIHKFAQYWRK

Testis-specific serine/threonine-protein kinase 3 (Homo sapiens), sequence (Q96PN8 whole entry, the tested form may be a part): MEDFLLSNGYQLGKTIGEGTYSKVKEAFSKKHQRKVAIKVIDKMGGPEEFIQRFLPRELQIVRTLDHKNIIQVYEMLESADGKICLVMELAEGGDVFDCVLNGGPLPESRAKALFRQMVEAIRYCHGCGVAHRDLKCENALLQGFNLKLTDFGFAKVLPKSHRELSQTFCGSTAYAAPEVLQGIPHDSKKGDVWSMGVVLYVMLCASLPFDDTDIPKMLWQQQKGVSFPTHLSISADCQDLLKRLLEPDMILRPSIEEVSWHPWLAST
Tyrosine-protein kinase HCK, sequence (P08631 2-526 limits assumed): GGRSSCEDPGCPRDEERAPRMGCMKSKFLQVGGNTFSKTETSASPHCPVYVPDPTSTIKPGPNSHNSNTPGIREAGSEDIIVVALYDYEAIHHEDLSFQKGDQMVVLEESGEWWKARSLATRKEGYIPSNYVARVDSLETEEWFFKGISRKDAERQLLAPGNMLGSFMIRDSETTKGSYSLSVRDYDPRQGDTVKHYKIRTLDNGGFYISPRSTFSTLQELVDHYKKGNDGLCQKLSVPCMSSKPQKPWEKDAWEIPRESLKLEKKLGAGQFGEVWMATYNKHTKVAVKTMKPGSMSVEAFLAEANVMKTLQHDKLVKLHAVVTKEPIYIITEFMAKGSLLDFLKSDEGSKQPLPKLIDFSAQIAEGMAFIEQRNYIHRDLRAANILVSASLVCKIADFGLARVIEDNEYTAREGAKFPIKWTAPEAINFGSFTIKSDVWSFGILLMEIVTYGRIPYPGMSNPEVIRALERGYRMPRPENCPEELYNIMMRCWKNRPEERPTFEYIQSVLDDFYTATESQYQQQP
Serine/threonine-protein kinase MAK (Homo sapiens), sequence (P20794 whole entry, the tested form may be a part): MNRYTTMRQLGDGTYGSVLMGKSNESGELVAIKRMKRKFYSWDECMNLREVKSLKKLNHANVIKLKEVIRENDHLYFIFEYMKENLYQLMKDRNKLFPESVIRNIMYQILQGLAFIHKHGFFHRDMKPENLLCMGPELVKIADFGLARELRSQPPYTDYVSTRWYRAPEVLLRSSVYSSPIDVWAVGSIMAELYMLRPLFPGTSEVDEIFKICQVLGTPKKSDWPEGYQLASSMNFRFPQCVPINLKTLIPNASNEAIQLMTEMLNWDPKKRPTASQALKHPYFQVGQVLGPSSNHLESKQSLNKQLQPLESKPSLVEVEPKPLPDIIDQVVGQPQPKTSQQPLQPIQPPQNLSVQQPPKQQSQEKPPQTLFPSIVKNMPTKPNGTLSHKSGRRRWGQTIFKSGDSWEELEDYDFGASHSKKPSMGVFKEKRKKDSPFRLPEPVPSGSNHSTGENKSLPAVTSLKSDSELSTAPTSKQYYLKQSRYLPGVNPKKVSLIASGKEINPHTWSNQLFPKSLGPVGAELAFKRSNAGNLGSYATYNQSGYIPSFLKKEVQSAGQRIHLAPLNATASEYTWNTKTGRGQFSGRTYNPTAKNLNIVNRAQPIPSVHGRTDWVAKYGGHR

As for `C=CC(=O)Nc1ccccc1Nc1nc(Nc2ccc(N3CCN(C)CC3)cc2)ncc1C(=O)Nc1c(C)cccc1Cl`, the Activity in assay [1] stood at 0.1%; in [2] it was 100%; in [3] it was 100%; in assay [4], 1.3%; in assay [5], 100%; in [6], 100%. Further, the Activity was found to be 100% in [7]; 100% in assay [8]; 89% in assay [9]; 100% in assay [10]; 0.8% in assay [11]; 100% in assay [12]. Further, the Activity in assay [13] is 70%; in assay [14], 100%; in [15] it was 100%; in assay [16] it was 100%; in assay [17], 100%; in assay [18], 100%. The Activity in assay [19] is 81%; in [20], 90%; in assay [21], 98%.
